From ChEMBL document CHEMBL1135709, “2,6-Di(omega-aminoalkyl)-2,5,6,7-tetrahydropyrazolo[3,4,5-mn]pyrimido[5,6,1-de]acridine-5,7-diones: novel, potent, cytotoxic, and DNA-binding agents” (J Med Chem, 2002)
pIC50: −log10 of the molar value.

Tests used:
MCF7 [1] = test: Percent growth of NCI cell line, breast: MCF-7 exposed for 48 hr at 10e-4 concentration; assay type: functional, Homo sapiens
Method in brief: (§1)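 NCI panel cell lines exposed 48 h to 10^-8, 10^-6 and 10^-4 M drug; read-out is percent growth at each concentration.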

786-0 [2] = test: Percent growth of NCI cell line, renal: 786-0 exposed for 48 hr at 10e-8 concentration; assay type: functional, Homo sapiens; method in brief: as §1
SNB-19 [3] = test: Percent growth of NCI cell line, CNS: SNB-19 exposed for 48 hr at 10e-4 concentration; assay type: functional, Homo sapiens; method in brief: as §1
HT-29 = test: In vitro cytotoxic potency against HT-29 (human colon adenocarcinoma) cell line.; assay type: functional, cell-based
LOX IMVI = test: Percent growth of NCI cell line, melanoma: LOX IMVI exposed for 48 hr at 10e-8 concentration; assay type: functional, Homo sapiens; method in brief: as §1
MCF7 [4] = test: Percent growth of NCI cell line, breast: MCF-7 exposed for 48 hr at 10e-8 concentration; assay type: functional, Homo sapiens; method in brief: as §1
LoVo [5] = test: Cytotoxicity activity on LoVo human adenocarcinoma cell line after 144 hr of drug exposure; assay type: functional, cell-based
Method in brief: (§2)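 LoVo (sensitive) and LoVo/Dx (resistant) human colon adenocarcinoma cells seeded at 2.5 × 10^5 cells/mL medium; drug solutions added to culture.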

786-0 [6] = test: Percent growth of NCI cell line, renal: 786-0 exposed for 48 hr at 10e-4 concentration; assay type: functional, Homo sapiens; method in brief: as §1
Calf thymus DNA = test: CT-DNA binding required to produce a 50% drop in fluorescence of DNA-bound ethidium.; assay type: nucleic-acid assay; settings: Bos taurus
Method in brief: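 Ethidium displacement from calf thymus DNA in 10 mM Na2HPO4, 10 mM NaH2PO4, 1 mM EDTA, pH 7.0, containing 1.26 μM ethidium bromide and 1 μM CT-DNA. Drug added serially from ~5 mM DMSO stock; 20 °C; fluorescence excitation 546 nm, emission 595 nm. C50 = drug concentration lowering DNA-bound ethidium fluorescence by 50%, mean of three determinations.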

[7] = Percent growth of NCI cell line, melanoma: LOX IMVI exposed for 48 hr at 10e-6 concentration; assay type: functional, Homo sapiens; method in brief: as §1
[8] = Percent growth of NCI cell line, leucemia K562 exposed for 48 hr at 10e-8 concentration; assay type: functional, Homo sapiens; method in brief: as §1
SNB-19 [9] = test: Percent growth of NCI cell line, CNS: SNB-19 exposed for 48 hr at 10e-6 concentration; assay type: functional, Homo sapiens; method in brief: as §1
LoVo [10] = test: Cytotoxicity activity on LoVo/Dx human adenocarcinoma cell line after 1 hr of drug exposure; assay type: functional, cell-based
Method in brief: (§3)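 LoVo (sensitive) and LoVo/Dx (resistant) human colon adenocarcinoma cells seeded at 2.5 × 10^5 cells/mL medium; drug solutions added to culture. IC50 = drug concentration inhibiting cell growth by 50%, assays in triplicate.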

HCT-15 [11] = test: Percent growth of NCI cell line, colon: HCT-15 exposed for 48 hr at 10e-6 concentration; assay type: functional, Homo sapiens; method in brief: as §1
LoVo [12] = test: Cytotoxicity activity on LoVo human adenocarcinoma cell line after 1 hr of drug exposure; assay type: functional, cell-based; method in brief: as §3
[13] = Percent growth of NCI cell line, leucemia K562 exposed for 48 hr at 10e-4 concentration; assay type: functional, Homo sapiens; method in brief: as §1
NCI-H460 [14] = test: Percent growth of NCI cell line, lung-nsc: NCI-H460 exposed for 48 hr at 10e-4 concentration; assay type: functional, Homo sapiens; method in brief: as §1
HCT-15 [15] = test: Percent growth of NCI cell line, colon: HCT-15 exposed for 48 hr at 10e-8 concentration; assay type: functional, Homo sapiens; method in brief: as §1
DU-145 [16] = test: Percent growth of NCI cell line, prostate: DU-145 exposed for 48 hr at 10e-4 concentration; assay type: functional, Homo sapiens; method in brief: as §1
[17] = Percent growth of NCI cell line, leucemia K562 exposed for 48 hr at 10e-6 concentration; assay type: functional, Homo sapiens; method in brief: as §1
MCF7 [18] = test: Percent growth of NCI cell line, breast: MCF-7 exposed for 48 hr at 10e-6 concentration; assay type: functional, Homo sapiens; method in brief: as §1
DU-145 [19] = test: Percent growth of NCI cell line, prostate: DU-145 exposed for 48 hr at 10e-8 concentration; assay type: functional, Homo sapiens; method in brief: as §1
[20] = Percent growth of NCI cell line, melanoma: LOX IMVI exposed for 48 hr at 10e-4 concentration; assay type: functional, Homo sapiens; method in brief: as §1
OVCAR-4 [21] = test: Percent growth of NCI cell line, ovarian: OVCAR-4 exposed for 48 hr at 10e-6 concentration; assay type: functional, Homo sapiens; method in brief: as §1
HCT-15 [22] = test: Percent growth of NCI cell line, colon: HCT-15 exposed for 48 hr at 10e-4 concentration; assay type: functional, Homo sapiens; method in brief: as §1
DU-145 [23] = test: Percent growth of NCI cell line, prostate: DU-145 exposed for 48 hr at 10e-6 concentration; assay type: functional, Homo sapiens; method in brief: as §1
786-0 [24] = test: Percent growth of NCI cell line, renal: 786-0 exposed for 48 hr at 10e-6 concentration; assay type: functional, Homo sapiens; method in brief: as §1
NCI-H460 [25] = test: Percent growth of NCI cell line, lung-nsc: NCI-H460 exposed for 48 hr at 10e-8 concentration; assay type: functional, Homo sapiens; method in brief: as §1
LoVo [26] = test: Cytotoxicity activity on LoVo/Dx human adenocarcinoma cell line after 144 hr of drug exposure; assay type: functional, cell-based; method in brief: as §2
OVCAR-4 [27] = test: Percent growth of NCI cell line, ovarian: OVCAR-4 exposed for 48 hr at 10e-4 concentration; assay type: functional, Homo sapiens; method in brief: as §1
NCI-H460 [28] = test: Percent growth of NCI cell line, lung-nsc: NCI-H460 exposed for 48 hr at 10e-6 concentration; assay type: functional, Homo sapiens; method in brief: as §1
OVCAR-4 [29] = test: Percent growth of NCI cell line, ovarian: OVCAR-4 exposed for 48 hr at 10e-8 concentration; assay type: functional, Homo sapiens; method in brief: as §1
SNB-19 [30] = test: Percent growth of NCI cell line, CNS: SNB-19 exposed for 48 hr at 10e-8 concentration; assay type: functional, Homo sapiens; method in brief: as §1

## CN(C)CCn1c(=O)c2ccc3c4c(nn3CCN(C)C)c3cc(N)ccc3n(c1=O)c24
MCF7 [1]
  Growth: -65%
786-0 [2]
  Growth: 23%
SNB-19 [3]
  Growth: -69%
HT-29
  pIC50: 8.43
LOX IMVI
  Growth: 47%
MCF7 [4]
  Growth: 62%
LoVo [5]
  pIC50: 9.28
786-0 [6]
  Growth: -95%
Calf thymus DNA
  C50: 0.0009 µM
[7]
  Growth: -28%
[8]
  Growth: 45%
SNB-19 [9]
  Growth: -14%
LoVo [10]
  pIC50: 6.26
HCT-15 [11]
  Growth: -25%
LoVo [12]
  pIC50: 6.89
[13]
  Growth: -15%
NCI-H460 [14]
  Growth: -64%
HCT-15 [15]
  Growth: 54%
DU-145 [16]
  Growth: -67%
[17]
  Growth: 7%
MCF7 [18]
  Growth: -6%
DU-145 [19]
  Growth: 59%
[20]
  Growth: -50%
OVCAR-4 [21]
  Growth: -47%
HCT-15 [22]
  Growth: -75%
DU-145 [23]
  Growth: -11%
786-0 [24]
  Growth: -44%
NCI-H460 [25]
  Growth: 16%
LoVo [26]
  pIC50: 7.80
OVCAR-4 [27]
  Growth: -51%
NCI-H460 [28]
  Growth: -28%
OVCAR-4 [29]
  Growth: 55%
SNB-19 [30]
  Growth: 43%
